Experimental data published in ChEMBL document CHEMBL3856286, “Halogenated naphthochalcones and structurally related naphthopyrazolines with antitumor activity” (Bioorg Med Chem Lett, 2016).
Calls of active or inactive are those of the source. The rule behind the calls is not given here.

What was measured:
[1] = target: T1, Broad substrate specificity ATP-binding cassette transporter ABCG2 (Homo sapiens, UniProt Q9UNQ0); assay: Inhibition of BCRP in human MCF7/Topo cells assessed as mitoxantrone accumulation preincubated for 10 mins followed by mitoxantrone addition measured after 30 mins by fluorescence assay; type: cell-based
T1 sequence (Q9UNQ0 whole entry): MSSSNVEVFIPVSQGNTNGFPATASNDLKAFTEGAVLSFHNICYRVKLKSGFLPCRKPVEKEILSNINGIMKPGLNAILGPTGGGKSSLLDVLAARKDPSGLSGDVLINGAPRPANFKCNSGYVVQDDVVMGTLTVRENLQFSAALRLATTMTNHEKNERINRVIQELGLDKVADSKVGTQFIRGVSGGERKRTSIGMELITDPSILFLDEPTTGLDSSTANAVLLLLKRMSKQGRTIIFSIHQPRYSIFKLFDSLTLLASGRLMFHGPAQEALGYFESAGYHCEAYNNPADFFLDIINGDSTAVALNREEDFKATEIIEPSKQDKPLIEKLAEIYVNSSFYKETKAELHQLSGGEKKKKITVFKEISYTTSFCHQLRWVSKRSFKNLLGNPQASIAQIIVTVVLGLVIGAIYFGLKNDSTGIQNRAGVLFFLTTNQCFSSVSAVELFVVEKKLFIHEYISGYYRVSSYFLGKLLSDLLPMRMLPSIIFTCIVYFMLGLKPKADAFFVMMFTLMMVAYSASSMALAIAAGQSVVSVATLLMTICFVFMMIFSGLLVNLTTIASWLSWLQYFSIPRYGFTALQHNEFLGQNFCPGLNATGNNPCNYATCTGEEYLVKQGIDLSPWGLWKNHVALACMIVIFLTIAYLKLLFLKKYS
Method in brief: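 MCF-7/Topo breast cancer cells (BCRP-overexpressing) exposed to compounds at 0–100 µM, or fumitremorgin C 0.1–100 µM as reference inhibitor, for 30 min with mitoxantrone as fluorescent BCRP substrate. Mitoxantrone fluorescence taken as measure of inhibition; IC50 from dose–response curves; mean ± SD of three independent experiments.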

[2] = (§1) Growth inhibition of human KB-V1/Vbl cells after 72 hrs by MTT assay; type: functional
[3] = tested on: KB-V1/Vbl; assay: as §1; type: functional
[4] = tested on: 518A2; assay: Inhibition of tubulin polymerization in human 518A2 cells assessed as increase in detergent soluble tubulin heterodimers at 5 to 50 uM after 4 hrs by Western blot analysis; type: cell-based
Method in brief: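 518A2 melanoma cells treated 4 h with a range of concentrations; detergent-insoluble (polymeric tubulin) lysate fraction separated by centrifugation, run on SDS–PAGE, immunoblotted for alpha-tubulin (55 kDa); densitometry from at least two independent experiments (mean ± SD).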

[5] = target: P-gp (ABCB1) (Homo sapiens, UniProt P08183); assay: Potency index, ratio of verapamil IC50 to compound IC50 for P-gp in human KB-V1/Vbl cells; type: cell-based; details: read-out: Ratio IC50
[6] = (§2) Growth inhibition of human HCT116 cells after 72 hrs by MTT assay; type: functional, cell-based; details: HCT-116, 72 h
[7] = tested on: HCT-116; assay: as §2; type: functional, cell-based
[8] = (§3) Growth inhibition of human PANC1 cells after 72 hrs by MTT assay; type: functional, cell-based; details: PANC-1, 72 h
[9] = tested on: PANC-1; assay: as §3; type: functional, cell-based
[10] = target: ATP-dependent translocase ABCB1 (Homo sapiens, UniProt P08183); assay: Inhibition of P-gp in human KB-V1/Vbl cells assessed as calcein-AM accumulation preincubated for 15 mins followed by calcein-AM addition measured after 15 mins by fluorescence assay; type: cell-based
[11] = Cell cycle arrest in human HT-29 cells assessed as decrease in G1 phase at 15 uM after 24 hrs by propidium iodide staining based flow cytometry; type: functional
Method in brief: (§4)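 HT-29 colon carcinoma cells treated 24 h with 15 µM compound or DMSO (control); propidium iodide staining, flow cytometry for cell-cycle phase distribution and sub-G1 fraction. Means ± SD of three independent experiments.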

[12] = (§5) Growth inhibition of human MCF7/Topo cells after 72 hrs by MTT assay; type: functional, cell-based
[13] = tested on: MCF7/Topo; assay: as §5; type: functional, cell-based
[14] = species on record: Sus scrofa; assay: Inhibition of pig brain tubulin polymerization at 5 uM measured every 20 sec for 2 hrs by turbidimetric method
[15] = Cell cycle arrest in human HT-29 cells assessed as accumulation in G2/M phase at 15 uM after 24 hrs by propidium iodide staining based flow cytometry; type: functional; method in brief: as §4
[16] = (§6) Growth inhibition of human 518A2 cells after 72 hrs by MTT assay; type: functional, cell-based; details: 518A2, 72 h
[17] = tested on: 518A2; assay: as §6; type: functional, cell-based
[18] = (§7) Growth inhibition of human HT-29 cells after 72 hrs by MTT assay; type: functional, cell-based; details: HT-29, 72 h
[19] = tested on: HT-29; assay: as §7; type: functional, cell-based
[20] = tested on: 518A2; assay: Induction of apoptosis in human 518A2 cells assessed as DNA ladder formation at 50 uM after 24 hrs by ethidium bromide staining based agarose gel electrophoresis; type: functional, cell-based
[21] = tested on: 518A2; assay: Induction of apoptosis in human 518A2 cells assessed as DNA fragmentation at 25 uM after 24 hrs by TUNEL based flow cytometry; type: functional, cell-based
Method in brief: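 518A2 melanoma cells treated 24 h; DNA fragmentation detected by TUNEL labelling and quantified by flow cytometry against untreated controls.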

[22] = tested on: 518A2; assay: Binding affinity to tubulin in human 518A2 cells assessed as effect on F-actin cytoskeleton by measuring increase in stress fibres at 10 uM after 24 hrs by phalloidin 488/DAPI staining based fluorescence microscopic analysis; type: cell-based
Method in brief: (§8)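 518A2 melanoma cells treated 24 h at 10 µM or 5 µM; F-actin fluorescently stained and cytoskeletal organisation, including stress-fibre formation, compared with untreated controls by fluorescence microscopy.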

[23] = tested on: 518A2; assay: Binding affinity to tubulin in human 518A2 cells assessed as effect on F-actin cytoskeleton by measuring increase in stress fibres at 5 uM after 24 hrs by phalloidin 488/DAPI staining based fluorescence microscopic analysis; type: cell-based; method in brief: as §8

Chain of P-gp (ABCB1) (P08183 whole entry): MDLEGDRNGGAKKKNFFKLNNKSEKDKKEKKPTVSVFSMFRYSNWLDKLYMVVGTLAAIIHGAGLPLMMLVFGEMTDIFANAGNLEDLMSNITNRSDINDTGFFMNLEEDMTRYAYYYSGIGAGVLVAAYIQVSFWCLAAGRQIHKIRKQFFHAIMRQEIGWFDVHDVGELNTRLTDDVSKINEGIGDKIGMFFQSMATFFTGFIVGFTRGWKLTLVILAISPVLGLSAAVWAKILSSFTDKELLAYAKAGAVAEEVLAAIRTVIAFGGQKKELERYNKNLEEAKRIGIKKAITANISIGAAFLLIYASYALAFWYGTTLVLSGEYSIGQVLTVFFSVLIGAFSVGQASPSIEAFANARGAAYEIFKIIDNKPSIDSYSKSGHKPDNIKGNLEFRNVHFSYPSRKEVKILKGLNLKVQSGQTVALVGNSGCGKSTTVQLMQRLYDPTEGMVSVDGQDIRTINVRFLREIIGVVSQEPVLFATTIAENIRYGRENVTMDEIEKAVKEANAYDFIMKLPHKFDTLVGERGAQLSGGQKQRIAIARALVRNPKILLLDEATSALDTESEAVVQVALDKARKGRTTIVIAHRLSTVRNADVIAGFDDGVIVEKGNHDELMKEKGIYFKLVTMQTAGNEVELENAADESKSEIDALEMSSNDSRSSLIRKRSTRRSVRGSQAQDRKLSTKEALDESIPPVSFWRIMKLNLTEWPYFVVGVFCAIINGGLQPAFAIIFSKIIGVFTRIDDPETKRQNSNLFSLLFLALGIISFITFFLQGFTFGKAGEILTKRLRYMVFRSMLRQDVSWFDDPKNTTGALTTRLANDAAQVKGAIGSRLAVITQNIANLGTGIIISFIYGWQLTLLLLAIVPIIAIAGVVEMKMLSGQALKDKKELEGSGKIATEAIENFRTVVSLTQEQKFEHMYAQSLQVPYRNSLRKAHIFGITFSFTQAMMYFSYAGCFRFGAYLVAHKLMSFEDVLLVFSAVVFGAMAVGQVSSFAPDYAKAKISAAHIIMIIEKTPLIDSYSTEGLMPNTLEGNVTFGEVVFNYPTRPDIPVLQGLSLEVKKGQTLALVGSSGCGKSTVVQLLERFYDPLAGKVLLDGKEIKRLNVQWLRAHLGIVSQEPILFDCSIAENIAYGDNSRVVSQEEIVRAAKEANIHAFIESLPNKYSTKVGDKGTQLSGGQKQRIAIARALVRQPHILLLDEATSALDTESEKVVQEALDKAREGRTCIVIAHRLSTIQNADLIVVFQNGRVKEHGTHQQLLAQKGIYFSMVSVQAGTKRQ
Chain of ATP-dependent translocase ABCB1 (P08183 whole entry): as above

IC50 [10] [µM]	inhibition [14]	SMILES	IC50 [1] [µM]	IC50 [2] [µM]	growth inhibition (GI) [3]	inhibition [4]	selectivity ratio [5]	IC50 [6] [µM]	growth inhibition (GI) [7]	IC50 [8] [µM]	growth inhibition (GI) [9]	Activity [11]	IC50 [12] [nM]	growth inhibition (GI) [13]	Activity [15]	IC50 [16] [µM]	growth inhibition (GI) [17]	IC50 [18] [µM]	growth inhibition (GI) [19]	other results
16.3	Active	COc1cc(C2CC(c3ccc4ccccc4c3)=NN2C(C)=O)cc(I)c1OC (configuration not stated)	7.1	1.9	Dose-dependent effect	Active	4 to 5	1.6	Dose-dependent effect	1.1	Dose-dependent effect	Active	2500	Dose-dependent effect	Active	3.8	Dose-dependent effect	2.3	Dose-dependent effect	
> 500	Active	COc1cc(/C=C/C(=O)c2ccc3ccccc3c2)cc(Cl)c1OC	8.7	13.1	Dose-dependent effect	Active		12.9	Dose-dependent effect	10.3	Dose-dependent effect	Active	1500	Dose-dependent effect	Active	16.4	Dose-dependent effect	23.9	Dose-dependent effect	Activity [20]: Active; Activity [21]: Active; Activity [22]: Active
13		COc1cc(/C=C/C(=O)c2ccc3ccccc3c2)cc(OC)c1OC	2.4	13.9	Dose-dependent effect		4 to 5	13.7	Dose-dependent effect	13.3	Dose-dependent effect	Active	5600	Dose-dependent effect	Active	22.9	Dose-dependent effect	28.1	Dose-dependent effect	Activity [20]: Active; Activity [21]: Active; Activity [22]: Active
12.6		COc1cc(C2CC(c3ccc4ccccc4c3)=NN2C(C)=O)cc(Br)c1OC (configuration not stated)	8.9	2.2	Dose-dependent effect		4 to 5	2.7	Dose-dependent effect	1.5	Dose-dependent effect	Active	2600	Dose-dependent effect	Active	3.8	Dose-dependent effect	2.5	Dose-dependent effect	
> 500		COc1cc(/C=C/C(=O)c2ccc3ccccc3c2)cc(Br)c1OC	4.9	10.5	Dose-dependent effect			11.2	Dose-dependent effect	9.3	Dose-dependent effect	Active	2300	Dose-dependent effect	Active	20.2	Dose-dependent effect	22.8	Dose-dependent effect	
12.1	Active	COc1cc(C2CC(c3ccc4ccccc4c3)=NN2C(C)=O)cc(Cl)c1OC (configuration not stated)	7.4	4.7	Dose-dependent effect	Active	4 to 5	3.8	Dose-dependent effect	3.1	Dose-dependent effect	Active	2100	Dose-dependent effect	Active	4.6	Dose-dependent effect	3.5	Dose-dependent effect	Activity [23]: Active
> 500	Active	COc1cc(/C=C/C(=O)c2ccc3ccccc3c2)cc(I)c1OC	7.8	16.5	Dose-dependent effect	Active		14.4	Dose-dependent effect	10.4	Dose-dependent effect	Active	1300	Dose-dependent effect	Active	18.1	Dose-dependent effect	13.3	Dose-dependent effect	
		COc1ccc2c3c([nH]c2c1)[C@H](C=C(C)C)N1C(=O)[C@@H]2CCCN2C(=O)[C@@H]1C3 [FUMITREMORGIN]	0.96																	
